According to PubChem BioAssay:
Calls of active or inactive are those of the source.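 How the source made its calls, unless noted: active means visually confirmed hit in the image check and inhibition above 20%; inconclusive means visually confirmed hit but inhibition not above 20%; inactive means no visual hit in the image check.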

Experiments:
[1] = inhibitors of TNFa-induced NFkB p65 translocation, primary screen, imaging, HUVEC, MLSMR starter and 10KST1 sets (AID 438;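 active means inhibition above 20% together with a positive visual image hit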;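 further: compound added about 3h40 before a 20 min TNFalpha stimulation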;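 on inhibition: signal is the nuclear over cytoplasmic p65 intensity ratio per well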); conditions: HUVEC TNFa-induced p65 nuclear translocation; cell count: measured here: nuclei count (cytotoxicity indicator), at 2.08 µM; inhibition: at 2 µM, stronger effect = higher value, 0% TNFa-plus-vehicle, 100% no-TNFa wells
[2] = inhibitors of mutant huntingtin aggregation, primary screen, imaging, exon1htt(103Q)mCFP cells, high-content imaging (AID 483;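 active means visual image review flags a hit and inhibition of aggregation exceeds 20%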;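 further: compound exposure lasted 3 days before fixation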;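 on nuclei count: percent of the per-plate median nuclei count of sample wells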); conditions: exon1htt(103Q)mCFP cell line, aggregate imaging, at 2 µM; inhibition of aggregation: stronger effect = higher value; nuclei count: measured here: cell count, toxicity
[3] = inhibitors of E-selectin induction by TNFa, primary screen, imaging, HUVEC, immunofluorescence, MLSMR starter and 10KST1 sets (AID 487); conditions: HUVEC TNFalpha-induced E-selectin immunofluorescence imaging, at 2 µM; inhibition: stronger effect = higher value; nuclei count: measured here: cell number, toxicity;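 on inhibition: signal is fraction of cell area covered by stained E-selectin grains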;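 on nuclei count: 100% = median nuclei count of all wells on the same plate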
[4] = target: Voltage-gated potassium channel subunit beta-2 (Rattus norvegicus) (UniProt P62483); assay: KvBeta enzyme negative modulators, primary screen, biochemical, NADPH fluorescence (AID 622;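 active means fluorescence slope higher than the sample average by over 3 SD, cut at about -0.22 in these data, passing the limit was not always enough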;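 further: slope of raw intensity against log time taken from 70 to 1610 s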); conditions: recombinant KvBeta, 4-cyanobenzaldehyde reduction, at 10 µM, stronger effect = higher value
Voltage-gated potassium channel subunit beta-2 (Rattus norvegicus), sequence (P62483 whole entry, looked up): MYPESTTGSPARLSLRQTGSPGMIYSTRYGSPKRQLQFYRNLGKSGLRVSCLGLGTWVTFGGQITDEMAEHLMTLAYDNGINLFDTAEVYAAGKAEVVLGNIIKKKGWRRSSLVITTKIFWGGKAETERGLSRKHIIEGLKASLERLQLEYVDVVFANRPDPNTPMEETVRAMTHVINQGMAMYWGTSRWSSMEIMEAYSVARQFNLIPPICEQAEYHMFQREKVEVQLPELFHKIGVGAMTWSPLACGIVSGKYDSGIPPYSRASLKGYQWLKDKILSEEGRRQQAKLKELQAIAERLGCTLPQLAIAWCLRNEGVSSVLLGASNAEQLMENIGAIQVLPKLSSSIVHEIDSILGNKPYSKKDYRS

[5] = target: Voltage-gated potassium channel subunit beta-2 (Rattus norvegicus) (UniProt P62483); assay: KvBeta positive modulators, primary screen, biochemical, NADPH fluorescence (AID 623;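 active means NADPH fluorescence slope more negative than the mean of all samples by about 3 SD, 99.7% confidence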;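 further: fluorescence intensity change per second fitted from 20 to 320 s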); conditions: Recombinant KvBeta, NADPH fluorescence decrease slope, 10 min; at 10 µM; stronger effect = lower value
[6] = target: Muscarinic acetylcholine receptor M4 (Homo sapiens) (UniProt P08173); assay: compounds altering M4/GIRK thallium flux, either direction, primary screen, M4 allosteric agonist project, cell-based, HEK293 M4/GIRK, BTC-AM (AID 625;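 active means fluorescence slope after compound addition differing from the mean of all tested samples at 99.7% confidence, mostly higher but some lower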;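 further: thallium influx through GIRK channels coupled to M4 in HEK293 cells with BTC-AM dye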); conditions: at 10 µM, actives lie on both sides
Muscarinic acetylcholine receptor M4 (Homo sapiens), sequence (P08173 whole entry, looked up): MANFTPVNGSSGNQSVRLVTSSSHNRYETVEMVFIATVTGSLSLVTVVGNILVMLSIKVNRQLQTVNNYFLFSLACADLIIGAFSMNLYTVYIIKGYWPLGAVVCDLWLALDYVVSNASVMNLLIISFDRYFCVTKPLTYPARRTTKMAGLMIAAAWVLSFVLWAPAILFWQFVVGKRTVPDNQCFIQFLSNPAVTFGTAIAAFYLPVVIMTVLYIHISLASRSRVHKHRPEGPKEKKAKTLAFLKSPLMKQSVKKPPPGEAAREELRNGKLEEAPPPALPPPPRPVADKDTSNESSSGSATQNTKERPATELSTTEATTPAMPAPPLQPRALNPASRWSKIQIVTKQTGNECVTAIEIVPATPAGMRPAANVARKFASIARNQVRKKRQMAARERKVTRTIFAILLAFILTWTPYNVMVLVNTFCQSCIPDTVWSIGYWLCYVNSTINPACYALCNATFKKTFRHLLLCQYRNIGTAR
Summary of the method: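 Assay system: HEK293 cells with M4 receptor and GIRK channels / Controls: carbachol and DMSO controls / Schedule: 1 h dye loading, 2 min kinetic read / Technique: kinetic fluorescence with BTC-AM dye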

[7] = inhibitors of Sendai virus-induced IRF3 signaling, primary screen, TLR/RLR signaling modifier project, cell-based, Sendai virus stimulus, luciferase, 10K MLSCN set (AID 602276;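 active means inhibition at or above 50% at 10 µM; inactive means inhibition below 50%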;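 further: firefly luciferase from ISG56 promoter only with Renilla not read in this screen; 0% = Sendai virus plus DMSO and 100% = medium plus DMSO without virus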); conditions: HEK293 RL24 IRF3 luciferase reporter, at 10 µM, stronger effect = higher value
[8] = inhibitors of poly I:C-induced TLR3 signaling, primary screen, cell-based, poly I:C stimulus, luciferase, 10K MLSCN set (AID 602277;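 active means inhibition of the reporter signal at or above 50%; inactive means inhibition below 50%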); conditions: HEK293-TLR3 RL24 IRF3 luciferase reporter, at 10 µM, stronger effect = higher value

| SMILES | cell count [1] | inhibition [1] | inhibition of aggregation [2] | nuclei count [2] | inhibition [3] | nuclei count [3] | fluorescence slope [4] | NADPH fluorescence slope [5] | fluorescence slope [6] | inhibition [7] | inhibition [8] |
| --- | --- | --- | --- | --- | --- | --- | --- | --- | --- | --- | --- |
| CC(c1nnc(SCC(=O)Nc2sccc2C#N)n1-c1ccc(Cl)cc1)N(C)C (stereo not drawn) | 539 | -20.1% (inactive) | 2% (inactive) | 101% | -28.9% (inactive) | 143% | -0.463 (inactive) | -2.7e-05 (inactive) | 0.00514 (inactive) | 17.6% (inactive) | 25.1% (inactive) |
| COc1ccccc1-n1nnnc1SCc1ccccc1 | 211 | -1.5% (inactive) | 6.5% (inactive) | 108% | -25.5% (inactive) | 92.6% | -0.51 (inactive) | -2.7e-05 (inactive) | 0.00333 (inactive) | 13% (inactive) | 16.5% (inactive) |
| CCOC(=O)N1CCN(C(=O)CN(C)S(=O)(=O)c2ccc(OC)c(OC)c2)CC1 | 464 | 5.8% (inactive) | -12.7% (inactive) | 118% | 17.8% (inactive) | 102% | -0.614 (inactive) | -3.8e-05 (inactive) | 0.00404 (inactive) | 16.2% (inactive) | 20.5% (inactive) |
| CC1CN(S(=O)(=O)c2cccc(C(=O)OCc3cc(=O)oc4cc(O)ccc34)c2)CC(C)O1 (stereo not drawn) | 380 | -2.9% (inactive) | 3% (inactive) | 100% | -28.2% (inactive) | 83% | -0.288 (inactive) | -7.6e-05 (inactive) | 0.00505 (inactive) | 23.9% (inactive) | 23.3% (inactive) |
| Cn1c2ccccc2c2c(C(=O)NCCCN3CCCC3=O)cn(C3CCCCC3)c(=O)c21 | 592 | -17.5% (inactive) | -29.3% (inactive) | 112% | 20.1% (inactive) | 110% | -0.428 (inactive) | 3.4e-05 (inactive) | 0.00608 (inactive) | 9.9% (inactive) | 15.9% (inactive) |
| COc1ccc(OC)c(NC(=O)CSc2nc3ccccc3c(=O)n2CCNC(C)=O)c1 | 497 | -4.3% (inactive) | 10.1% (inactive) | 111% | -17.6% (inactive) | 115% | -0.455 (inactive) | 4e-05 (inactive) | 0.00813 (inactive) | 14.7% (inactive) | 18.6% (inactive) |
| Cc1ccc(C)c(SCC(=O)Nc2nnc(-c3ccccc3)o2)c1 | 395 | -16.8% (inactive) | -12.6% (inactive) | 99.9% | -16.3% (inactive) | 124% | -0.586 (inactive) | -3.2e-05 (inactive) | 0.00772 (inactive) | 13.5% (inactive) | 19.4% (inactive) |
| Cc1ccc(Cn2nnc3c(=O)[nH]c(C4CCN(C(=O)c5cccs5)CC4)nc32)cc1 | 430 | 5.1% (inactive) | -16.4% (inactive) | 106% | -71.2% (inactive) | 109% | -0.546 (inactive) | 1.3e-05 (inactive) | 0.00572 (inactive) | 5.84% (inactive) | 10.8% (inactive) |
